Legend:
Stromelysin-1 [1] = target: T1, Stromelysin-1 (Homo sapiens, UniProt P08254); test: Inhibition of Matrix Metalloprotease-3
Summary of the method: (§1)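 Stromelysin-1, recombinant human C-terminally truncated form, used at 10 nM final. Conditions: room temperature; Hepes 20 mM, CaCl₂ 5 mM, Brij35 0.02%, cysteine 0.5 mM; inhibitor in degassed methanol (2% final) preincubated 3 min. Reaction started with quenched-fluorescence substrate Mca-PLGL-Dpa-AR-NH₂ (10 μM final), read at ex 330/em 430 nm every minute for 30 min. IC50 came from rate fit v_i = v_0/(1+[I]/IC50).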

[2] = target: T2, Matrix metalloproteinase-9 (Homo sapiens, UniProt P14780); test: Inhibition of Matrix Metalloprotease-9
T2 sequence (P14780 whole entry, the tested form may be a part): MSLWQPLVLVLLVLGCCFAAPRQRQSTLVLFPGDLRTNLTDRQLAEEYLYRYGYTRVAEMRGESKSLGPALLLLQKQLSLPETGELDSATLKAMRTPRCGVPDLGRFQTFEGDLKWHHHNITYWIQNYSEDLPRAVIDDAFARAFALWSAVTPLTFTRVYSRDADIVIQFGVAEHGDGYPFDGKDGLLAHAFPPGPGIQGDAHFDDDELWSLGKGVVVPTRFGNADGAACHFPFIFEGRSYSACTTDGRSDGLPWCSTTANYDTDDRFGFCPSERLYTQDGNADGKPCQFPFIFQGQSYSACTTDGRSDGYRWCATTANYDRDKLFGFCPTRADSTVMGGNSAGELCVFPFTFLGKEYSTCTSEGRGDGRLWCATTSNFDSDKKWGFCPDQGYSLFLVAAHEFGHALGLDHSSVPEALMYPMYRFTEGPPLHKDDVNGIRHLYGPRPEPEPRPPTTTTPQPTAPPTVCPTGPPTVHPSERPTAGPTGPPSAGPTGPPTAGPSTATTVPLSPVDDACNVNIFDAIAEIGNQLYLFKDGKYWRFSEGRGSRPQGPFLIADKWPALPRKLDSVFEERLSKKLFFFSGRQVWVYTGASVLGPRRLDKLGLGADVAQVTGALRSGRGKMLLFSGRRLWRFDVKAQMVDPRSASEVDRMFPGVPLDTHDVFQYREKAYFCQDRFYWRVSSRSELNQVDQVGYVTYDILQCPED
Summary of the method: (§2)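 Gelatinase-B, a recombinant C-terminally truncated form expressed in Pichia pastoris, used at 2 nM final. Buffer was 20 mM Hepes, 5 mM CaCl₂, 0.02% Brij35, 0.5 mM cysteine, at room temperature. Inhibitor in degassed methanol (2% final) was added 3 min before 10 μM Mca-Pro-Leu-Gly-Leu-Dpa-Ala-Arg-NH₂. Fluorescence at 330/430 nm was logged per minute for 30 min; IC50 was fitted to v_i = v_0/(1+[I]/IC50).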

Interstitial collagenase [3] = target: T3, Interstitial collagenase (Homo sapiens, UniProt P03956); test: Inhibition of Matrix Metalloprotease-1
T3 sequence (P03956 whole entry): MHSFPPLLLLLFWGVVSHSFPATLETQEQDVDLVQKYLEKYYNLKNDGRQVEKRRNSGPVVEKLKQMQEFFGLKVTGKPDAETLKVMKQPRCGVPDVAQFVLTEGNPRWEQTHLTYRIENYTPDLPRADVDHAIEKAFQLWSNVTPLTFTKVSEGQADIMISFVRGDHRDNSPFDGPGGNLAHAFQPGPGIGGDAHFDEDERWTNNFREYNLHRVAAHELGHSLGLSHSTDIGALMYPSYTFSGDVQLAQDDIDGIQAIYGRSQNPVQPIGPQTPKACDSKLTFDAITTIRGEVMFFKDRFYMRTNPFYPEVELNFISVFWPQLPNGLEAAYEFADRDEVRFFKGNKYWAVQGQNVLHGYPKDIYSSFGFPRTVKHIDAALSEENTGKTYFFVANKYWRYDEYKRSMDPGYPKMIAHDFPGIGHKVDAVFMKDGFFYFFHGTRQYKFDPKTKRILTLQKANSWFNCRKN
Summary of the method: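 Recombinant C-terminally truncated human collagenase-1 at 10 nM final, in 20 mM Hepes, 5 mM CaCl₂, 0.02% Brij35, 0.5 mM cysteine at room temperature. Inhibitor was added in degassed methanol (2% final), then 3 min later 10 μM Mca-Pro-Leu-Gly-Leu-Dpa-Ala-Arg-NH₂. Fluorescence (ex 330/em 430 nm) was read each minute for 30 min; IC50 was fitted as v_i = v_0/(1+[I]/IC50).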

[4] = target: T2, Matrix metalloproteinase-9; test: Inhibition of gelatinase-B (Matrix metalloprotease-9); parameters: species or system Komagataella pastoris; summary of the method: as §2
Stromelysin-1 [5] = target: T1, Stromelysin-1; test: Inhibition of stromelysin-1; summary of the method: as §1
Matrilysin = target: T4, Matrilysin (Homo sapiens, UniProt P09237); test: Inhibition of matrilysin (Matrix metalloprotease-7)
T4 sequence (P09237 whole entry): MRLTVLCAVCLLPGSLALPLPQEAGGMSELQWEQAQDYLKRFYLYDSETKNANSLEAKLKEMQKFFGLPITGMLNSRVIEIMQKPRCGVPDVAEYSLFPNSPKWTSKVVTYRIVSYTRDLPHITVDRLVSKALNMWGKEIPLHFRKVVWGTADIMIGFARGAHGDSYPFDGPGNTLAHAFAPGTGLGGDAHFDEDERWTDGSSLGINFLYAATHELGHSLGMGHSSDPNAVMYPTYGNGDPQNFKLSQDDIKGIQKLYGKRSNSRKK
Summary of the method: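 Matrilysin (recombinant C-terminally truncated human) at 0.5 nM final, room temperature, in buffer of 20 mM Hepes, 5 mM CaCl₂, 0.02% Brij35, 0.5 mM cysteine. Inhibitor was added from degassed methanol (2% final) with 3 min preincubation, then 10 μM quenched-fluorescence Mca-PLGL-Dpa-AR-NH₂ substrate. Fluorescence (ex 330/em 430 nm) was read once a minute for 30 min; IC50 came from v_i = v_0/(1+[I]/IC50).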

Interstitial collagenase [6] = target: T3, Interstitial collagenase; test: Inhibition of collagenase-1 (Matrix metalloprotease-1)
Stromelysin-1 [7] = target: T1, Stromelysin-1; test: Inhibition of stromelysin (Matrix metalloprotease-3); summary of the method: as §1

T1 sequence (P08254 whole entry, the tested form may be a part): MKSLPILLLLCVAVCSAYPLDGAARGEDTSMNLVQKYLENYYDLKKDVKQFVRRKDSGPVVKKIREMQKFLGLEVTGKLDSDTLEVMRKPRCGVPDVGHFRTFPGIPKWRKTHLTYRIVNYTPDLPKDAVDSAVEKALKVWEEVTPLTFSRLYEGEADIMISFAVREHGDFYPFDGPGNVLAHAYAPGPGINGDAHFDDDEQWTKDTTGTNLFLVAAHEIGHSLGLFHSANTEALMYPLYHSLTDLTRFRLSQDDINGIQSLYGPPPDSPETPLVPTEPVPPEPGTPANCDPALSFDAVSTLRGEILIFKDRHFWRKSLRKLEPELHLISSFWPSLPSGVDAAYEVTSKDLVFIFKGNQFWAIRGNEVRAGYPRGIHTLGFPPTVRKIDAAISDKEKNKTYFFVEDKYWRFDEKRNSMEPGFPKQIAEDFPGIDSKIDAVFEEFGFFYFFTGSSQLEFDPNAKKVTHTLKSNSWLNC

| Structure (SMILES) | IC50 (Stromelysin-1 [1]) [µM] | IC50 [2] [µM] | IC50 (Interstitial collagenase [3]) [µM] | IC50 [4] [µM] | IC50 (Stromelysin-1 [5]) [µM] | IC50 (Matrilysin) [µM] | IC50 (Interstitial collagenase [6]) [µM] | IC50 (Stromelysin-1 [7]) [µM] |
| --- | --- | --- | --- | --- | --- | --- | --- | --- |
| CCCC[C@H]1C(=O)N[C@@H](CS)C(=O)N1CC1CCCCC1 | 3.4 | 0.37 | 0.22 |  |  |  |  |  |
| O=C1N[C@@H](CS)C(=O)N(CC2CCCCC2)[C@@H]1CC1CCCCC1 |  |  |  | 12 | > 40 | 4.8 |  |  |
| O=C1N[C@H](CS)C(=O)N(CC2CCCCC2)[C@H]1CC1CCCCC1 |  |  |  | 7 |  | > 40 | 2.6 | > 40 |
| COc1ccc(CN2C(=O)[C@H](CS)NC(=O)[C@@H]2CC2CCCCC2)cc1 | 3.8 | 0.079 | 0.03 |  |  |  |  |  |
| O=C1N[C@H](CS)C(=O)N(CC2CCCCC2)[C@@H]1CC1CCCCC1 |  |  |  | > 40 | > 40 | > 40 | 14 |  |
| CCCCN1C(=O)[C@H](CS)NC(=O)[C@@H]1Cc1ccccc1 | 19 | 2.36 | 0.319 |  |  |  |  |  |
| CCCCCCCCN1C(=O)[C@H](Cc2cccnc2)NC(=O)[C@H]1CS |  |  |  |  |  |  | 10 |  |
| CCCCCCN1C(=O)[C@H](Cc2cccnc2)NC(=O)[C@H]1CS |  |  |  |  |  |  | 2 |  |
| COc1ccc(CN2C(=O)[C@H](CS)NC(=O)[C@@H]2Cc2ccccc2)cc1 | 4.04 | 2.36 | 0.064 |  |  |  |  |  |
| O=C1N[C@@H](CS)C(=O)N(Cc2ccc3ccccc3n2)[C@H]1CC1CCCCC1 | 2.4 | 0.087 | 0.035 |  |  |  |  |  |
| O=C1N[C@@H](CS)C(=O)N(CC2CCCCC2)[C@H]1CC1CCCCC1 | 2.91 | 0.121 | 0.047 | 0.113 |  | 0.59 | 0.047 | 2.3 |
